Laboratory results from ChEMBL document CHEMBL1125395, “Development of high-affinity 5-HT3 receptor antagonists. 1. Initial structure-activity relationship of novel benzamides” (J Med Chem, 1992).

Assays:
[1] = target: T1, Serotonin 3 (5-HT3) receptor (Rattus norvegicus, UniProt P35563+Q9JJ16); experiment: Displacement of the 5-hydroxytryptamine 3 receptor ligand [3H]GR-65630 from rat brain cortical membranes.; assay type: cell membranes, Membrane
T1 sequence (P35563 whole entry): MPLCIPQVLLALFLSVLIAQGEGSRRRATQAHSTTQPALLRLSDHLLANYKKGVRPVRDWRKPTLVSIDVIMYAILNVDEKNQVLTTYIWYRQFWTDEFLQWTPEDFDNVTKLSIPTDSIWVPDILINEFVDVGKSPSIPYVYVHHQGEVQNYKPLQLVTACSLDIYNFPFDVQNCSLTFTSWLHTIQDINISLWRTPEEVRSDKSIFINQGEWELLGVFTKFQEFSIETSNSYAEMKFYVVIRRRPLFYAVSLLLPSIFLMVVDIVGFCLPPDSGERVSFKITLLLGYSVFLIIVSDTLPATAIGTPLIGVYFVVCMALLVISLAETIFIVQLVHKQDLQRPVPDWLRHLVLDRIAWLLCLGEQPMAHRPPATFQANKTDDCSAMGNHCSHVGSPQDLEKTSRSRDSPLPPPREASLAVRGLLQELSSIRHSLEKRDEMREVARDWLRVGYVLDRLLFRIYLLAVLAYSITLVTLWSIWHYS
T1 sequence (Q9JJ16 whole entry): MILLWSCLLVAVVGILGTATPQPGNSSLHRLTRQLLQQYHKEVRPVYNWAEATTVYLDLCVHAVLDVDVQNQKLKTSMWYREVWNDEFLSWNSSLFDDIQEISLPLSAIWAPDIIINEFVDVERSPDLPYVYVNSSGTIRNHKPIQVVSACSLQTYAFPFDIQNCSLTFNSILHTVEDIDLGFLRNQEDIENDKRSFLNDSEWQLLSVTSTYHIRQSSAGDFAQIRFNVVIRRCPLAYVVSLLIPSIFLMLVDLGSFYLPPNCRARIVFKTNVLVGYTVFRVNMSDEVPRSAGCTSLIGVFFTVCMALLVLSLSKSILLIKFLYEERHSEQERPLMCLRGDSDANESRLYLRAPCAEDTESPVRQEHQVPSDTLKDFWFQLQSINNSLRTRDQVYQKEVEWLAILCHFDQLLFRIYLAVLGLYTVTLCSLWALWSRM
How it was run: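 Entorhinal cortex from frozen rat brains homogenized, spun 40000g 10 min in HEPES buffer (25 mM HEPES, CaCl2 5 mM, pH 7.4). Filtration, Tris pH 7.7 washes, scintillation counting. Four-six concentrations in triplicate; Ki via Cheng-Prusoff.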

Mustela putorius furo [2] = experiment: Antiemetic activity (intravenous administration) against cisplatin-induced emesis in ferret, as the dose required to reduce emetic episodes to 50% of control value; assay type: functional
How it was run: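 Castrated male Fitch ferrets (1-2 kg, nonfasted), jugular catheter implanted ≥48 h prior. Compound in 0.9% saline iv (2 mL/kg) 30 min before and 45 min after cisplatin 3 mg/kg iv. Emetic episodes counted for 4 h post-cisplatin, % inhibition vs vehicle controls run in tandem; dose halving episodes from 4-10 animals/dose, ≥3 doses, 95% confidence limits.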

Mustela putorius furo [3] = experiment: Antiemetic activity (intravenous administration) against cisplatin-induced emesis in ferret, as the dose required to increase latency to first emetic bout by 100%; assay type: functional
How it was run: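 Nonfasted castrated male Fitch ferrets (1-2 kg) with jugular vein catheter implanted under pentobarbital ≥48 h earlier. Drug in 0.9% saline, 2 mL/kg iv, 30 min before and 45 min after cisplatin (3 mg/kg iv). Emetic latency recorded over 4 h; % increase vs tandem vehicle; dose raising mean latency 100%. 3-12 ferrets/dose, ≥3 doses, 95% confidence limits.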

Mustela putorius furo [4] = experiment: Antiemetic activity (oral administration) against cisplatin-induced emesis in ferret, as the dose required to increase latency to first emetic bout by 50%; assay type: functional
How it was run: (§1)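 Nonfasted castrated male Fitch ferrets (1-2 kg), each used once. Drug dissolved/suspended in 0.5% methylcellulose in gelatin capsule, given po 60 min before cisplatin 3 mg/kg iv (via jugular catheter). Vehicle controls in tandem. Observed 4 h; emetic episodes and latency to first bout recorded. ED50 from 3-12 animals per dose, at least 3 doses, with 95% confidence limits.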

Mustela putorius furo [5] = experiment: Antiemetic activity (oral administration) against cisplatin-induced emesis in ferret, as the dose required to reduce emetic episodes to 50% of control value; assay type: functional; how it was run: as §1

Row | Compound | Ki [1] | ED50 (Mustela putorius furo [2]) | ED100 (Mustela putorius furo [3]) | ED50 (Mustela putorius furo [4]) | ED50 (Mustela putorius furo [5])
1 | CC1(C)CCCc2cc(Cl)cc(C(=O)NC3CN4CCC3CC4)c2O1 (stereo unspecified) | 15.6 nM |  |  |  | 
2 | O=C(NC1CN2CCC1CC2)c1cccc2c1OCCCC2 (stereo unspecified) | 13.8 nM |  |  |  | 
3 | O=C(NC1CN2CCC1CC2)c1cc(Cl)cc2c1OCCCCC2 (stereo unspecified) | 4.7 nM |  |  |  | 
4 | COc1ccc(Cl)cc1C(=O)NC1CN2CCC1CC2 (stereo unspecified) | 46.8 nM |  |  |  | 
5 | O=C(NC1CN2CCC1CC2)c1cc(Cl)cc2c1OC1(CCCCC1)C2 (stereo unspecified) | 1.07 nM | 0.002 mg/kg | 0.006 mg/kg |  | 
6 | O=C(NC1CCN2CCCC1C2)c1cc(Cl)cc2c1OCCCC2 (stereo unspecified) | 63 nM |  |  |  | 
7 | O=C(N[C@H]1CN2CCC1CC2)c1cc(Cl)cc2c1OC1(CCCCC1)C2 | 0.89 nM | 0.099 mg/kg | 0.055 mg/kg |  | 
8 | O=C(N[C@@H]1CN2CCC1CC2)c1cc(Cl)cc2c1OC1(CCCCC1)C2 | 0.19 nM | 0.009 mg/kg | 0.005 mg/kg | 0.004 mg/kg | 0.009 mg/kg
9 | Nc1c(Cl)cc2c(c1C(=O)NC1CN3CCC1CC3)OCCCC2 (stereo unspecified) | > 100 nM |  |  |  | 
10 | COc1c(C(=O)NC2CN3CCC2CC3)cc(Cl)cc1C1CCCCC1 (stereo unspecified) | 6.09 nM |  |  |  | 
11 | CCC(C)Oc1c(C(=O)NC2CN3CCC2CC3)cc(Cl)cc1C1CCCCC1 (stereo unspecified) | > 30 nM |  |  |  | 
12 | O=C(NC1CN2CCC1CC2)c1cc(Cl)cc2c1OCCCC2 (stereo unspecified) | 1.22 nM |  |  |  | 
13 | O=C(NC1CN2CCC1CC2)c1cc(Br)cc2c1OCCCC2 (stereo unspecified) | 2.16 nM |  |  |  | 
14 | CN1CC2CCC1CC(OC(=O)c1c[nH]c3ccccc13)C2 (stereo unspecified) | 1.66 nM |  |  |  | 
15 | CN1C2CCCC1CC(NC(=O)c1nn(C)c3ccccc13)C2 (stereo unspecified) [GRANISETRON] |  | 0.226 mg/kg | 0.082 mg/kg | 0.117 mg/kg | 0.119 mg/kg
16 | CCN(CC)CCNC(=O)c1cc(Cl)c(N)cc1OC [METOCLOPRAMIDE] | 995 nM | 1.45 mg/kg | 2.1 mg/kg | > 5 mg/kg | 6.17 mg/kg
17 | Cc1nccn1CC1CCc2c(c3ccccc3n2C)C1=O (stereo unspecified) [ONDANSETRON] |  | 0.008 mg/kg | 0.015 mg/kg | 0.031 mg/kg | 0.28 mg/kg
18 | COc1cc(N)c(Cl)cc1C(=O)NC1CN2CCC1CC2 (stereo unspecified) [ZACOPRIDE] | 1.5 nM |  |  |  | 
